# Reference: ChEMBL document CHEMBL1148942, “Cucurbitane triterpenoids from Leucopaxillus gentianeus” (J Nat Prod, 2004)
# Key:
# Type in all cases: functional, cell-based
# A549 = assay: Cytotoxicity against human A549 cells after 24 hrs by MTT assay; settings: A549, 24 h
# Procedure, shortened: (§1)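 ATCC cells kept adherent at 37 °C, 5% CO2 (A549: F12K + 10% FBS; HepG2, MCF-7: MEM + 1 mM pyruvate + 10% FBS; CAKI 1: McCoy's + 10% FBS). Seeded and grown 24 h, then exposed 24 h to compounds in FBS-free medium (final DMSO 0.25%). PBS wash, MTT 0.5 mg/mL in phenol-red-free MEM for 3 h at 37 °C, formazan dissolved in DMSO, read at A540. Two experiments in triplicate; IC50 derived.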
# CAKI-1 = assay: Cytotoxicity against human Caki1 cells after 24 hrs by MTT assay; settings: CAKI-1, 24 h; procedure, shortened: as §1
# HepG2 = assay: Cytotoxicity against human HepG2 cells after 24 hrs by MTT assay; settings: HepG2, 24 h; procedure, shortened: as §1
# MCF7 = assay: Cytotoxicity against human MCF7 cells after 24 hrs by MTT assay; settings: MCF7, 24 h; procedure, shortened: as §1
SMILES,IC50 (A549) [µM],IC50 (CAKI-1) [µM],IC50 (HepG2) [µM],IC50 (MCF7) [µM]
CC(=O)O[C@H](C[C@@H](OC(C)=O)C(C)(C)O)[C@@H](C)[C@H]1CC[C@@]2(C)[C@@H]3CC=C4[C@@H](CCC(=O)C4(C)C)[C@]3(C)[C@]3(O)C[C@]12CO3 [LEUCOPAXILLONE B],155,30.3,86.9,86.9
CC(=O)O[C@H](C[C@@H](OC(C)=O)C(C)(C)O)[C@@H](C)[C@H]1CC[C@@]2(C)[C@@H]3CC=C4[C@@H](CCC(=O)C4(C)C)[C@]3(C)CC[C@]12CO [LEUCOPAXILLONE A],> 300,108,96.7,7.94
CC(=O)OC(C)(C)/C=C/C(=O)[C@](C)(O)[C@H]1[C@H](O)C[C@@]2(C)[C@@H]3CC=C4[C@H](C[C@H](O)C(=O)C4(C)C)[C@]3(C)C(=O)C[C@]12C [CUCURBITACIN B],46.6,7.1,0.76,0.78
